What is called IC50 is the midpoint of a concentration-inhibition curve.

Data set [1] in a line: Stimulation of immune response in pretreated thymocytes isolated from Graffi myeloid tumor bearing hamster assessed as migration area after 16 hrs by indirect agarose technique. It counts as cell-based. The settings on record: cricetinae, thymocyte. In a few lines: (§1)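 Cells came from treated tumor-bearing hamsters: spleen cells, thymocytes or blood lymphocytes. They were loaded into 3-mm wells cut in an agarose monolayer in 50 mm Petri dishes and kept 16 h at 37 °C, 5% CO2. The migration area was then measured. The migration index (LIF) is the ratio of experimental to control migration area. Values are means of three experiments.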

Data set [2] can be described thus: Stimulation of immune response in pretreated thymocytes isolated from Graffi myeloid tumor bearing hamster assessed as ratio of migration area of experimental cells to control cells after 16 hrs by indirect agarose technique. It is filed as cell-based. As to conditions: cricetinae, thymocyte; call rule not given here. In a few lines: as §1
Data set [3] in a line: Stimulation of immune response in pretreated thymocytes isolated from Graffi myeloid tumor bearing hamster assessed as rosette formation. It counts as cell-based. The settings on record: cricetinae, thymocyte.
The nature of data set [4]: Stimulation of immune response in pretreated thymocytes isolated from Graffi myeloid tumor bearing hamster assessed as number of plaque forming cells after 24 hrs […]. It is filed as cell-based. The settings on record: cricetinae, thymocyte.
Data set [5] has as its system PBL. Kind of data set: Stimulation of immune response in pretreated PBL isolated from Graffi myeloid tumor bearing hamster assessed as rosette formation. It is filed as cell-based. The settings on record: cricetinae.
The subject of data set [6] is PBL. Kind of data set: Stimulation of immune response in pretreated […] isolated from Graffi myeloid tumor bearing hamster assessed as number of plaque forming cells after 24 hrs […]. It is filed as cell-based. As to conditions: cricetinae.
Data set [7] deals with PBL. The data set is described as follows: Cytotoxicity against solid form of Graffi myeloid tumor bearing hamster PBL after 24 hrs by trypan blue assay. It is filed as cell-based. As to conditions: Cricetinae. In outline:
(§2)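 Thymocytes and peripheral blood lymphocytes came from sexually mature hamsters bearing solid Graffi myeloid tumor. Compounds were made up at 0.5 mg/ml in DMSO, and this stock was diluted 1:10, 1:100, 1:1000 and 1:100,000. Equal volumes of cells and dilution were mixed and held 24 h at 37 °C in humidified 5% CO2. Survival was scored by 0.2% trypan blue exclusion under the microscope, and IC50 was derived.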

Data set [8] concerns PBL. Kind of data set: Cytotoxicity against PBL isolated from solid form of Graffi myeloid tumor bearing hamster pretreated at 0.5 mg/ml, ip for 5 days measured after 24 hrs by trypan blue assay. The settings on record: Cricetinae. In a few lines:
(§3)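 Tumor-bearing hamsters first received compound at 0.5 mg/ml i.p. Thymocytes or blood lymphocytes were isolated five days later. These were exposed in vitro to serial dilutions of a DMSO stock (5 mg/ml) for 24 h at 37 °C, 5% CO2, then scored with 0.2% trypan blue. Each IC50 is the mean of three parallel samples in three independent experiments.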

Data set [9] can be described thus: Cytotoxicity against solid form of Graffi myeloid tumor bearing hamster thymocytes after 24 hrs by trypan blue assay. It is filed as cell-based. As to conditions: cricetinae, thymocyte. In outline:
as §2

A short description of data set [10]: Cytotoxicity against thymocytes isolated from solid form of Graffi myeloid tumor bearing hamster pretreated at 0.5 mg/ml, ip for 5 days measured after 24 hrs by trypan blue assay. As to conditions: cricetinae, thymocyte. In a few lines: as §3
Data set [11] is described as follows: Stimulation of immune response in pretreated spleen cells isolated from Graffi myeloid tumor bearing hamster assessed as migration area after 16 hrs by indirect agarose technique. It counts as cell-based. As to conditions: cricetinae. In outline: as §1
A short description of data set [12]: Stimulation of immune response in pretreated spleen cells isolated from Graffi myeloid tumor bearing hamster assessed as rosette formation. It counts as cell-based. As to conditions: cricetinae.
The nature of data set [13]: Stimulation of immune response in pretreated spleen cells isolated from Graffi myeloid tumor bearing hamster assessed as number of plaque forming cells after 24 hrs by modified agar-plate method. The settings on record: cricetinae. It counts as cell-based. In outline:
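Plaque-forming (haemolysin-producing B) cells were counted by the Cunningham–Szenberg method. Cells from treated tumor-bearing hamsters were mixed with complement and sheep red blood cells and loaded into chambers. Haemolytic zones were counted per 10⁶ lymphocytes. Values are means of three experiments, compared against cells from control animals.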

Data set [14] has as its system PBL. Kind of data set: Stimulation of immune response in pretreated PBL isolated from Graffi myeloid tumor bearing hamster assessed as migration area after 16 hrs by indirect agarose technique. It is filed as cell-based. The settings on record: cricetinae. In outline: as §1
Data set [15] concerns PBL. The data set is described as follows: Stimulation of immune response in pretreated PBL isolated from Graffi myeloid tumor bearing hamster assessed as ratio of migration area of experimental cells to control cells after 16 hrs by indirect agarose technique. As to conditions: cricetinae. It is filed as cell-based. In a few lines:
as §1

A short description of data set [16]: Stimulation of immune response in pretreated spleen cells isolated from Graffi myeloid tumor bearing hamster assessed as ratio of migration area of experimental cells to control cells after 16 hrs by indirect agarose technique. It counts as cell-based. As to conditions: cricetinae. In outline:
as §1

Data set [17] is described as follows: Cytotoxicity against pretreated spleen cells isolated from Graffi myeloid tumor bearing hamster assessed as full lysis. It counts as cell-based. The settings on record: cricetinae.

Consider `CCNC(=S)NNC(=O)c1ccc(-c2ccccc2)s1`, for which the Activity was 202 mm2 in data set [1]; “Not Active” in data set [3]; 7800 in data set [4]; “Not Active” with PBL [5]; 5200 in the data set with PBL [6]; 822 mm2 in [11]. Moreover, the results for the Activity entry in data set [12] and in data set [13] were “Not Active” and 2010, respectively. The Ratio in [2] turned out to be 0.104. Moreover, the IC50 in the data set on PBL [7] was 1640 nM; with PBL [8], 320 nM; in data set [9], 2100 nM; in data set [10], 3500 nM.

In the case of `Nn1c(-c2ccc(-c3ccccc3)s2)n[nH]c1=S`, the Activity is listed as 1836 mm2 in data set [1]; “Not Active” in data set [3]; 19200 in data set [4]; “Not Active” with PBL [5]; 19920 in the data set on PBL [6]; 2332 mm2 in [11]. In addition, the Activity entry in data set [12] is “Not Active”; in data set [13], 4700. In data set [2], the Ratio amounted to 0.954. For the same molecule, the IC50 in the data set with PBL [8] was 12 nM; in [9], 240 nM; in data set [10], 0.001 nM.

`CCNc1nnc(-c2cc3c(s2)CCCC3)s1`: the Activity in data set [1] was 1118 mm2; in [3], “Not Active”; in [4], 15300; in the data set with PBL [5], “Not Active”; with PBL [6], 14288; in data set [11], 1788 mm2. Besides, the values for the Activity entry in [12] and in data set [13] were “Not Active” and 3928, respectively. Further, in [2], the Ratio is listed as 0.581. In addition, the IC50 in the data set with PBL [7] was 320 nM; in the data set with PBL [8] it was 410 nM; in data set [9], 260 nM; in [10] it was 0.0052 nM.

`Nn1c(-c2cc3c(s2)CCCC3)n[nH]c1=S`: the Activity in [1] is 1024 mm2; in data set [3], “Not Active”; in data set [4], 7250; in the data set on PBL [14], 1800 mm2; in the data set with PBL [5] it was “Not Active”; with PBL [6] it was 5869. In addition, the Activity was 1286 mm2 in data set [11], “Not Active” in [12] and 3920 in data set [13]. The Ratio in [2] is given as 0.532; in the data set on PBL [15] it was 1.654. Besides, the IC50 in the data set on PBL [7] is 2670 nM; in the data set on PBL [8], 140 nM; in data set [9], 2200 nM; in [10] it was 12 nM.

Turning to `CCn1c(-c2cc3c(s2)CCCC3)n[nH]c1=S`, the Activity in data set [1] is given as 997 mm2; in data set [3], “Not Active”; in data set [4], 5287; with PBL [5], “Not Active”; with PBL [6], 4992; in data set [11], 1823 mm2. Moreover, the Activity result in data set [12] is given as “Not Active”; in [13], 3700. In addition, the Ratio was found to be 0.518 in data set [2], 0.001 with PBL [15] and 0 in data set [16]. For the same molecule, the IC50 stood at 1810 nM with PBL [7], 290 nM in the data set on PBL [8], 120 nM in data set [9] and 460 nM in data set [10].

Turning to `CCNC(=S)NNC(=O)c1cc2c(s1)CCCC2`, the Activity in data set [1] is 146 mm2; in data set [3] it was “Not Active”; in data set [4], 2040; with PBL [5], “Not Active”; in the data set on PBL [6] it was 768; in data set [17] it was “Toxic”. Also, in data set [12], the Activity entry is given as “Not Active”. Besides, the Ratio in data set [2] is on record as 0.08. In addition, the half-maximal inhibitory concentration (IC50) with PBL [8] is 14 nM; in [9], 110 nM.

The values are drawn from ChEMBL document CHEMBL1152851, “Synthesis, cytotoxicity and effects of some 1,2,4-triazole and 1,3,4-thiadiazole derivatives on immunocompetent cells” (Eur J Med Chem, 2009).
